This is an account of results in ChEMBL document CHEMBL1150387, “Development and experimental validation of a docking strategy for the generation of kinase-targeted libraries” (J Med Chem, 2008).

The target in assay [1] is Vascular endothelial growth factor receptor 1 (Homo sapiens) (UniProt P17948). Kind of assay: Inhibition of FLT1 at 10 uM by HTRF assay relative to control. The essentials: (§1)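 HTRF kinase assay, one panel of kinases. Inhibitor stock 50 µM in 100% DMSO; tested at 10 µM. ATP and substrate at final levels near Km. Final buffer: 50 mM Hepes/NaOH pH 7.4, 40 µM Na3VO4, 0.005% Tween-20, 1 mM DTT, MnCl2 or MgCl2 at kinase-dependent levels. Started by adding ATP/substrate. Reaction run at room temperature, time varied by kinase. Detection mix in 50 mM Hepes pH 7.4, 0.1% BSA, 150 mM KF, incubated ≥1 h at room temperature. Activity expressed as % of uninhibited control; n=2.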
On the technique in general: TR-FRET usually uses a lanthanide donor and a delayed reading to cut background.

For assay [2], the target named is T1, Ephrin type-B receptor 4 (Homo sapiens) (UniProt P54760).
T1 sequence (whole entry): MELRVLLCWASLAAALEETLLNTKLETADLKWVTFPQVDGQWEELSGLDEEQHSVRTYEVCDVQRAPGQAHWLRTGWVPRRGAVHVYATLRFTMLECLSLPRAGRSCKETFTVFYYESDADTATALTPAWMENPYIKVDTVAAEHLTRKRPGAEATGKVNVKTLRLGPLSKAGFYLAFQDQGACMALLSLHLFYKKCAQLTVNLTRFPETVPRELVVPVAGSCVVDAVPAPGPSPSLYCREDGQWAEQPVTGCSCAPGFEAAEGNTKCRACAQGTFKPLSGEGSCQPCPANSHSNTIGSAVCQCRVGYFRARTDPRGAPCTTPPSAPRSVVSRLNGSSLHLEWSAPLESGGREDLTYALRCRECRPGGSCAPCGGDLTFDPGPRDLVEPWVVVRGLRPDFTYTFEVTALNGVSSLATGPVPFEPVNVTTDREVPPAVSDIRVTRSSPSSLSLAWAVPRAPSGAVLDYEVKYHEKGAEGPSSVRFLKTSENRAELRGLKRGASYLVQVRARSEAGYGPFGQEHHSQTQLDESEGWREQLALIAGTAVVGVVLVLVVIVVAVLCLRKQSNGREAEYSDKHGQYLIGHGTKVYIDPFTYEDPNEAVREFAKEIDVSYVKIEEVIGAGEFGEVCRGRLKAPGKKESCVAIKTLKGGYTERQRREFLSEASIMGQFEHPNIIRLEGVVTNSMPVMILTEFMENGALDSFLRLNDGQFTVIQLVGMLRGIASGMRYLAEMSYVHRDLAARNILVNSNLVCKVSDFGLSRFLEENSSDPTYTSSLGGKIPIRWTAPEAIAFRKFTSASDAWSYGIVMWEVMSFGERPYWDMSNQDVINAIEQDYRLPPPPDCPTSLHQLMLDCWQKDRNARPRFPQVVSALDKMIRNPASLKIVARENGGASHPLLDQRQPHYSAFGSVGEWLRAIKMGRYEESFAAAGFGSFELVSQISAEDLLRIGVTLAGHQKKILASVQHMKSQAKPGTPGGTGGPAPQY
The assay can be described thus: Inhibition of EphB4 at 10 uM by HTRF assay relative to control. The gist of the method: as §1

In assay [3] the target is Cyclin-dependent kinase 1 (Homo sapiens) (UniProt P06493). The assay can be described thus: Inhibition of CDK1 at 10 uM by HTRF assay relative to control. The essentials: as §1
For assay [4], the target named is Cyclin-dependent kinase 2 (Homo sapiens) (UniProt P24941). The assay can be described thus: Inhibition of CDK2 at 10 uM by HTRF assay relative to control. The gist of the method:
as §1

Assay [5] concerns the target T2, Serine/threonine-protein kinase Chk1 (Homo sapiens) (UniProt O14757).
T2 sequence (whole entry): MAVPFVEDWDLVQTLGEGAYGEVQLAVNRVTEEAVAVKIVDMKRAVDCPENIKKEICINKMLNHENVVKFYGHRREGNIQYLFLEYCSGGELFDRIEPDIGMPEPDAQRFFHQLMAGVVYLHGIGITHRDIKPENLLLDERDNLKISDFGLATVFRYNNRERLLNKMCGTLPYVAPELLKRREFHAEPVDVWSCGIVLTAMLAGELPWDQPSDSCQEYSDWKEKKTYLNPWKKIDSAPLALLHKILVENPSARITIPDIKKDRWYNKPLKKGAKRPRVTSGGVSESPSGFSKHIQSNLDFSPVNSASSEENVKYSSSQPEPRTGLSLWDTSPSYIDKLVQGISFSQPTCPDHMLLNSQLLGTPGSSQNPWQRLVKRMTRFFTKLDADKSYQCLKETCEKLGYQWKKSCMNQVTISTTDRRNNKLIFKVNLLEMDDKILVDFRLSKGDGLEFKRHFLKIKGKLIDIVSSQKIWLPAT
Kind of assay: Inhibition of CHK1 at 10 uM by HTRF assay relative to control. The essentials: as §1

The target of assay [6] is T3, Calcium/calmodulin-dependent protein kinase type IV (Homo sapiens) (UniProt Q16566).
T3 sequence (whole entry): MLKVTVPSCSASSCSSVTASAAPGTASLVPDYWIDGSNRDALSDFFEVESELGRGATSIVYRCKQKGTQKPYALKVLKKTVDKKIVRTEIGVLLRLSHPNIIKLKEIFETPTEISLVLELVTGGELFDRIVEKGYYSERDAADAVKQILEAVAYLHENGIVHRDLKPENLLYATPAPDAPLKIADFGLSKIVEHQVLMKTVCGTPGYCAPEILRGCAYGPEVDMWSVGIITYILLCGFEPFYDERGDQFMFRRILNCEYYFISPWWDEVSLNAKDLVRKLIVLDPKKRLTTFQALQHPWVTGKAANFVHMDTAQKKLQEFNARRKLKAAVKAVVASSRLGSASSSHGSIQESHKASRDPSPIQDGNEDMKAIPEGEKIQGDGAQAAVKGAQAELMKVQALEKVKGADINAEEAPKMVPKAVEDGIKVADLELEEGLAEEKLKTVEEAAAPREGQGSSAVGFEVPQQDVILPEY
Kind of assay: Inhibition of CaMK4 at 10 uM by HTRF assay relative to control. The essentials:
as §1

Assay [7] deals with Protein kinase C gamma type (Homo sapiens) (UniProt P05129). Kind of assay: Inhibition of PKCgamma at 10 uM by HTRF assay relative to control. The gist of the method: as §1
Assay [8] concerns the target Protein kinase C alpha type (Homo sapiens) (UniProt P17252). Kind of assay: Inhibition of PKCalpha at 10 uM by HTRF assay relative to control. The essentials: as §1
The target of assay [9] is Ribosomal protein S6 kinase beta-1 (Homo sapiens) (UniProt P23443). Kind of assay: Inhibition of p70S6K at 10 uM by HTRF assay relative to control. The essentials:
as §1

Assay [10] addresses Proto-oncogene tyrosine-protein kinase Src (Homo sapiens) (UniProt P12931). Kind of assay: Inhibition of Src at 10 uM by HTRF assay relative to control. The essentials:
as §1

Assay [11] concerns the target Tyrosine-protein kinase Fes/Fps (Homo sapiens) (UniProt P07332). Kind of assay: Inhibition of FES at 10 uM by HTRF assay relative to control. The gist of the method:
as §1

Assay [12] deals with High affinity nerve growth factor receptor (Homo sapiens) (UniProt P04629). Kind of assay: Inhibition of TrkA at 10 uM by HTRF assay relative to control. The gist of the method:
as §1

The target in assay [13] is Vascular endothelial growth factor receptor 2 (Homo sapiens) (UniProt P35968). The assay can be described thus: Inhibition of KDR at 10 uM by HTRF assay relative to control. The essentials: as §1
Sequence of Vascular endothelial growth factor receptor 2 (Homo sapiens) (P35968 whole entry): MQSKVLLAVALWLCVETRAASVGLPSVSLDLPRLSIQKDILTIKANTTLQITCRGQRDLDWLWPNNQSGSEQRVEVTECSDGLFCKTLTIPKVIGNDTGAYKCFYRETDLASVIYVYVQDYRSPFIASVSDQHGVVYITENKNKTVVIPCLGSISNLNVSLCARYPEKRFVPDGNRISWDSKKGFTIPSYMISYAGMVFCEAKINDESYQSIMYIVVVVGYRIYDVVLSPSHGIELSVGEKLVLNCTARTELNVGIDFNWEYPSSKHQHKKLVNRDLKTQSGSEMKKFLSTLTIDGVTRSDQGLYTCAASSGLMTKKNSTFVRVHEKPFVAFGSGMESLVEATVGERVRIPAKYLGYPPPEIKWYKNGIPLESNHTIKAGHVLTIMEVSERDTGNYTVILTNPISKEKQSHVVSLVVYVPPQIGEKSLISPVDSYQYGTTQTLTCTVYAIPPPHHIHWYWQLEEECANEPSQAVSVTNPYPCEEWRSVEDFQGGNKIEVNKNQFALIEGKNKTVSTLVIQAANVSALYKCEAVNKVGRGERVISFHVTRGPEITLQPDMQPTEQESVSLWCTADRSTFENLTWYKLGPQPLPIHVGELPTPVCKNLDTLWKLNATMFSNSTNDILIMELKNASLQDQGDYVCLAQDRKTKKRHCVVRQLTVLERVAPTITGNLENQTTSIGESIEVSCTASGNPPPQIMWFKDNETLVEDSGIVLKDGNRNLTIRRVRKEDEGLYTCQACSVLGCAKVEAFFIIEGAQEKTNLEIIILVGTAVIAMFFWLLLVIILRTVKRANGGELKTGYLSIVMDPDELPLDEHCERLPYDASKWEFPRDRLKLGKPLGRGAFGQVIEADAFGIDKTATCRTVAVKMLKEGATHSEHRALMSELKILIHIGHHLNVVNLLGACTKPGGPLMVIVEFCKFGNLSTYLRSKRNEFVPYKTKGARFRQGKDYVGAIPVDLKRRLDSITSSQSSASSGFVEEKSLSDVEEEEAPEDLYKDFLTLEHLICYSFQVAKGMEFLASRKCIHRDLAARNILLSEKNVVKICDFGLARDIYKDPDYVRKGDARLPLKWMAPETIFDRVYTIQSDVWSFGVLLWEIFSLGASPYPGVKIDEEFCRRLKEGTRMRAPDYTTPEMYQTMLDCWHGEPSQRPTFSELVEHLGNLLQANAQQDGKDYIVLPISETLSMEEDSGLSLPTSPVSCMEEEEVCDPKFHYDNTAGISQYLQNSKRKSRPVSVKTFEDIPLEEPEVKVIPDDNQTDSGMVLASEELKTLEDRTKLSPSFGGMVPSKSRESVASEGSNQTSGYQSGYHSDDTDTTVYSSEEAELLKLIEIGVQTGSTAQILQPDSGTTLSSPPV

Sequence of Ribosomal protein S6 kinase beta-1 (Homo sapiens) (P23443 whole entry, looked up): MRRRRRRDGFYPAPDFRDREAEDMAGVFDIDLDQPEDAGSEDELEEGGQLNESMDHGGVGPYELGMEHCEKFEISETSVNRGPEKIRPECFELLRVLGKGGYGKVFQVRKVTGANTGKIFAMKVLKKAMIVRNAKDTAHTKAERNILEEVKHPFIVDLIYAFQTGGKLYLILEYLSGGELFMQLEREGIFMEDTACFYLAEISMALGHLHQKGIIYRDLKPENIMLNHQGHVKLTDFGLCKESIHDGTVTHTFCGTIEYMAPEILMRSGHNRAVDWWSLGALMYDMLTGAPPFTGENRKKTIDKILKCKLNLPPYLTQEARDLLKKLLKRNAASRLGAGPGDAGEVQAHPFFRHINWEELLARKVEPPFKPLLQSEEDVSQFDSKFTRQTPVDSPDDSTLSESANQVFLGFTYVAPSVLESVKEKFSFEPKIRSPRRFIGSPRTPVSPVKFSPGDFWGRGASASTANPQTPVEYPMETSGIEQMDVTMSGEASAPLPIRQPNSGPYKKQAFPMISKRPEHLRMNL
Sequence of Tyrosine-protein kinase Fes/Fps (Homo sapiens) (P07332 whole entry): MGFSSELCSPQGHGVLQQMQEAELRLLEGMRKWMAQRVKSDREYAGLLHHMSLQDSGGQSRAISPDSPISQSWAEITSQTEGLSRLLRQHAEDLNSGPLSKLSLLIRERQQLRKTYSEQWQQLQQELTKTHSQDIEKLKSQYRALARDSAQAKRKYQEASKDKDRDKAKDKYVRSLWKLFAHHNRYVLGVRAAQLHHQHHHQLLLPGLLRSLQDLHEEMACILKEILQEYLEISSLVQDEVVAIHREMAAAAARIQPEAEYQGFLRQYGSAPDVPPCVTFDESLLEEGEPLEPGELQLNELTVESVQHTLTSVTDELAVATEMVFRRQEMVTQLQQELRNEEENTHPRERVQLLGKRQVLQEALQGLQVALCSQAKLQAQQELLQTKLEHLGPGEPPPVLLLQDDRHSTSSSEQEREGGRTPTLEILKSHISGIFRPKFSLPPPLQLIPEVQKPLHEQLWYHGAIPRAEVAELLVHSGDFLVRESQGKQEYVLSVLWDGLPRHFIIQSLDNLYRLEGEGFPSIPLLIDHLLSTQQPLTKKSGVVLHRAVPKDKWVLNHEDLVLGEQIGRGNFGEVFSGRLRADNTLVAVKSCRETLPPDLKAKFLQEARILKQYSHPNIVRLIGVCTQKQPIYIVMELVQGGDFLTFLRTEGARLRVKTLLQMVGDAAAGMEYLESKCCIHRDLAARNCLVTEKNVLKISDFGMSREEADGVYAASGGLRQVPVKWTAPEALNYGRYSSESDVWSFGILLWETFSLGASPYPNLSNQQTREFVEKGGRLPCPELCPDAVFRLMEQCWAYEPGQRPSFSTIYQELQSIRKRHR
Sequence of Proto-oncogene tyrosine-protein kinase Src (Homo sapiens) (P12931 2-536 limits assumed): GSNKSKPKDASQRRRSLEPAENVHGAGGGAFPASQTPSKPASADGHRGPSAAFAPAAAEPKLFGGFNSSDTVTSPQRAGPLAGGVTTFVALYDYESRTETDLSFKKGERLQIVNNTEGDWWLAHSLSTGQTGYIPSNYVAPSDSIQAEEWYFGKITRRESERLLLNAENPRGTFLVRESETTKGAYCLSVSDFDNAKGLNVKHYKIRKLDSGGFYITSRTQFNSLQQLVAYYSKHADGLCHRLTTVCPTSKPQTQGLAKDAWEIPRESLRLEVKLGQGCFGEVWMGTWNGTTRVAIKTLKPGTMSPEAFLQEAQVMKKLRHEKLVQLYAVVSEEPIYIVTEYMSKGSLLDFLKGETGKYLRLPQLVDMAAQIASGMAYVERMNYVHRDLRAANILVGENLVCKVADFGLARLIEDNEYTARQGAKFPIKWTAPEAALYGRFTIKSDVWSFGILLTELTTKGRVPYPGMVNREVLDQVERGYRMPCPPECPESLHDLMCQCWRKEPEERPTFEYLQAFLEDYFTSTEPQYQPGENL
Sequence of Vascular endothelial growth factor receptor 1 (Homo sapiens) (P17948 whole entry): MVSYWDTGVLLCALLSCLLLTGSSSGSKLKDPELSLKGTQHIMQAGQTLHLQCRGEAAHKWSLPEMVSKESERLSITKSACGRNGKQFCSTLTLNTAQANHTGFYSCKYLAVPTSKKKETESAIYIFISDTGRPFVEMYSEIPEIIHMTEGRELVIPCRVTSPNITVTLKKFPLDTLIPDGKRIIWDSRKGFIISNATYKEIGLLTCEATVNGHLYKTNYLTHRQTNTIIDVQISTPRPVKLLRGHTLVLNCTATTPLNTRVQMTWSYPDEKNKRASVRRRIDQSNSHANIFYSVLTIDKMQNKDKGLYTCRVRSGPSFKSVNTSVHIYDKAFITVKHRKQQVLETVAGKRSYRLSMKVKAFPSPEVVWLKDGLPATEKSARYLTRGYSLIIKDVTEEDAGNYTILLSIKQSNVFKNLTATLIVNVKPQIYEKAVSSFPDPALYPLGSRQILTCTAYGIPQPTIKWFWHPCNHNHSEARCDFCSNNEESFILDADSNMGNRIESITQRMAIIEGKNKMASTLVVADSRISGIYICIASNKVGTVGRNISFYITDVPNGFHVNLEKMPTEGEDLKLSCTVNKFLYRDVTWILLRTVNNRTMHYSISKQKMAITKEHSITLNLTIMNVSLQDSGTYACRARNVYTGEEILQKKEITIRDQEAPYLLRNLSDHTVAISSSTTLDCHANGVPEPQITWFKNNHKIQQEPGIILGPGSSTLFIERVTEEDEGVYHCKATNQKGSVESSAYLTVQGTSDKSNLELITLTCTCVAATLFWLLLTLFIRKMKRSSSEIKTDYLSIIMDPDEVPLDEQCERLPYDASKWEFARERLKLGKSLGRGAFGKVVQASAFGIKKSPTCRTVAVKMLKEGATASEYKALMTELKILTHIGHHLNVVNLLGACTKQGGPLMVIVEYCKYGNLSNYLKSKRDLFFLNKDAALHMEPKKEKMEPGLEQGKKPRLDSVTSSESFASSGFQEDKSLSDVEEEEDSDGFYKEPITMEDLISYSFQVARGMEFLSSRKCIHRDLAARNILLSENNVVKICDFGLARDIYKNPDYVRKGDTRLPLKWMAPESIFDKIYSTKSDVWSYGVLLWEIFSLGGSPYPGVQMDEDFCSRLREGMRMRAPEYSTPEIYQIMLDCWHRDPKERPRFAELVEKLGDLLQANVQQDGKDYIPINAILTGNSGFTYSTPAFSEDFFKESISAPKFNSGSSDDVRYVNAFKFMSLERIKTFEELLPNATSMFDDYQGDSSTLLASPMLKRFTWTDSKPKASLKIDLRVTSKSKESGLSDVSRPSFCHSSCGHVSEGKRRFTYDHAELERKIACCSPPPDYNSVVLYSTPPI
Sequence of Cyclin-dependent kinase 1 (Homo sapiens) (P06493 whole entry, looked up): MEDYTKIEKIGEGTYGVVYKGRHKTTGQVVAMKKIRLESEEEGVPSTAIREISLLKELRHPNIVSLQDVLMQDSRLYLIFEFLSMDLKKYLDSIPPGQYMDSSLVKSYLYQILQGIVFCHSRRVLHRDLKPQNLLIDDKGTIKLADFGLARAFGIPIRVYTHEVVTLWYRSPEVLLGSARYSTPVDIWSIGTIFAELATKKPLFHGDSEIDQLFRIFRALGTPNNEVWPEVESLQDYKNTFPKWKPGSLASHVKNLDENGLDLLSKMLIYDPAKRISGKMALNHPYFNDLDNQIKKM

What is called inhibition is the relative decrease from the control value, in per cent. Turning to `COc1cccc(Nc2cc(Nc3cccc(C(=O)N(C)CCc4ccccn4)c3)nc(N)n2)c1`, the inhibition is 15% in assay [1]; 0% in assay [2]; 0% in assay [3]; 1% in assay [4]; 9% in assay [5]; 0% in [6]. Also, the inhibition in [7] worked out at 1%; in [8] it was 0%; in assay [9], 8%; in [10], 6%; in [11], 7%; in assay [12] it was 9%. In [13], this molecule registered an inhibition of 7%.

On to `Nc1nc(Nc2ccc(C(=O)NCCc3ccncc3)cc2)cc(N2CCOCC2)n1`, for which the inhibition is 0% in [1]; 0% in assay [2]; 0% in assay [3]; 2% in assay [4]; 2% in assay [5]; 0% in assay [6]. The inhibition was 0% in assay [7]; 0% in assay [8]; 11% in [9]; 3% in assay [10]; 9% in assay [11]; 7% in assay [12]. This molecule showed an inhibition in assay [13] of 13%.

In the case of `O=C(CN1CCN(c2ncnc3c2CN(Cc2ccccc2)CC3)CC1)Nc1cc(F)ccc1F`, the inhibition came to 0% in assay [1]; 0% in [2]; 0% in assay [3]; 9% in assay [4]; 0% in assay [5]; 0% in [6]. For the same molecule, the inhibition in [7] turned out to be 0%; in assay [8], 4%; in assay [9], 8%; in [10], 1%; in [11] it was 11%; in assay [12] it was 10%. In [13], this molecule yielded an inhibition of 1%.

As for `CN(C)CC(C)(C)CNC(=O)C1CCN(c2cc(N3CCOCC3)nc(N)n2)CC1`, the inhibition came to 0% in [1]; 0% in [2]; 0% in [3]; 8% in assay [4]; 8% in assay [5]; 0% in assay [6]. Besides, the inhibition worked out at 3% in assay [7]; 0% in assay [8]; 6% in assay [9]; 10% in [10]; 3% in assay [11]; 7% in assay [12]. In assay [13], this molecule came in with an inhibition of 12%.

Regarding `O=C(NC[C@@H]1CCCO1)c1cccc(Nc2nccc(Nc3ccc4ncsc4c3)n2)c1`, the inhibition worked out at 87% in assay [1]; 57% in assay [2]; 11% in [3]; 38% in [4]; 2% in assay [5]; 0% in [6]. For the same molecule, the inhibition turned out to be 30% in [7]; 1% in assay [8]; 23% in [9]; 97% in [10]; 90% in assay [11]; 34% in assay [12]. The inhibition in assay [13] worked out at 95%.

`Cc1cccc(Nc2nccc3c2CN(C(=O)c2cc(C)n(C)c2C)CC3)c1`: the inhibition was found to be 0% in assay [1]; 0% in assay [2]; 0% in assay [3]; 8% in assay [4]; 3% in assay [5]; 0% in assay [6]. The inhibition in assay [7] amounted to 4%; in assay [8] it was 1%; in assay [9] it was 6%; in [10], 0%; in [11], 2%; in [12] it was 4%. The molecule also returned an inhibition in assay [13] of 0%.

As for `CN(CCc1ccccn1)C(=O)c1cccc(Nc2nccc(Nc3ccc4ncsc4c3)n2)c1`, the inhibition in [1] came to 72%; in assay [2] it was 17%; in assay [3], 0%; in assay [4], 12%; in assay [5] it was 0%; in assay [6], 0%. Moreover, the inhibition in [7] was found to be 27%; in [8], 5%; in [9] it was 19%; in assay [10] it was 69%; in [11] it was 51%; in assay [12], 56%. The inhibition in assay [13] turned out to be 95%.

For `Cc1cccc(N(C)c2cc(N3CCN(C(=O)Cc4c[nH]c5ccccc45)CC3)ncn2)c1`, the inhibition in [1] was 0%; in [2], 0%; in assay [3], 0%; in assay [4], 10%; in assay [5], 4%; in [6], 0%. For the same molecule, the inhibition in assay [7] is 2%; in assay [8] it was 0%; in assay [9], 7%; in assay [10] it was 0%; in [11] it was 24%; in assay [12] it was 2%. Moreover, the inhibition in [13] came out at 3%.

Take `Nc1nc(N2CCOCC2)cc(N2CCC(C(=O)NCc3cccs3)CC2)n1`: the inhibition in assay [1] amounted to 0%; in assay [2], 0%; in assay [3], 0%; in assay [4], 14%; in assay [5], 1%; in [6] it was 0%. The inhibition in [7] was 0%; in assay [8], 0%; in assay [9], 7%; in assay [10], 3%; in assay [11] it was 9%; in assay [12], 9%. Also, the inhibition in [13] was determined as 17%.

As to `Cc1cccc(Nc2cc(Nc3cccc(C(=O)N(CC(C)O)CC(C)O)c3)ncn2)c1` (stereo not drawn), the inhibition is 83% in assay [1]; 0% in [2]; 0% in assay [3]; 3% in assay [4]; 3% in [5]; 0% in assay [6]. Also, the inhibition turned out to be 1% in [7]; 1% in [8]; 14% in [9]; 26% in [10]; 20% in [11]; 11% in assay [12]. Also, in [13], the inhibition was found to be 83%.

Regarding `Nc1nc(Nc2ccccc2)cc(N2CCC(C(=O)NCCc3ccccn3)CC2)n1`, the inhibition in [1] worked out at 0%; in assay [2], 0%; in [3], 0%; in [4], 17%; in assay [5], 0%; in [6], 0%. Moreover, the inhibition in [7] came out at 5%; in assay [8], 0%; in assay [9], 5%; in assay [10], 0%; in [11], 0%; in assay [12], 5%. The molecule further gave an inhibition in assay [13] of 1%.
